Measurements gathered from unrelated publications.
Lines come from different studies, so protocols differ.
Matrix: plasma

COc1cc(N2CCC(N3CCN(C)CC3)CC2)ccc1Nc1ncnc(Nc2ccccc2S(=O)(=O)C(C)C)n1  AUC(0-t) (human; oral, 125 mg, multiple doses, patients): 8320 ng·h/mL
FC(F)(F)c1ccc(CNc2ccc(Cc3c[nH]c4ncc(Cl)cc34)cn2)cn1  AUC(0-t) (human; oral, 1000 mg, multiple doses, patients): 14000 ng·h/mL
C[C@@H](Nc1cc(F)cc(F)c1)c1cc(C(=O)N(C)C)cc2c(=O)cc(N3CCOCC3)oc12  AUC(0-t) (human; oral, 60 mg, single dose, patients): 1240 ng·h/mL
Cc1nc(NC(=O)N2CCC[C@H]2C(N)=O)sc1-c1ccnc(C(C)(C)C(F)(F)F)c1  AUC(0-t) (human; oral, 180 mg, patients): 15500 ng·h/mL
C[C@@]1(c2cc(NC(=O)c3ccc(C#N)cn3)ccc2F)C=CSC(N)=N1  AUC(0-t) (human; oral, 3 mg, single dose): 231 ng·h/mL
CO[C@H]1CC[C@H](N2C(=O)CNc3ncc(-c4ccc(C(C)(C)O)nc4)nc32)CC1  AUC(0-t) (human; oral, 45 mg, multiple doses, patients): 2080 ng·h/mL
CO[C@@H]1[C@H](OC(=O)N2CC(CCN3CCOCC3)C2)CC[C@]2(CO2)[C@H]1[C@@]1(C)O[C@@H]1CC=C(C)C  AUC(0-t) (human; subcutaneous, 0.2 mg, single dose, healthy volunteers): 0.24 ng·h/mL
CCNCCCNC/C=C\CNCCCNCC  AUC(0-t) (human; intravenous, 200 mg, patients, infusion): 1330 ng·h/mL
COCCOc1cnc2ccn([C@H](C)c3nnc4c(F)cc(-c5cnn(C)c5)cn34)c(=O)c2c1  AUC(0-t) (human; oral, 100 mg, multiple doses, once daily, patients): 17300 ng·h/mL
CC(C)(O)c1ccccc1-c1ccc2[nH]c(/C=C/c3ccc(C(F)(F)F)cc3)nc2c1  AUC(0-t) (male human; oral, 1 mg, single dose, fasted): 83 ng·h/mL
CC(C)n1cc(C#N)c2cc(-n3cc(C(=O)O)cn3)ccc21  AUC(0-t) (human; oral, 50 mg, single dose, fasted, healthy volunteers): 6980 ng·h/mL
COc1ccc([C@@H]2CN(C(=O)[C@@H](O)CO)C[C@@]2(C)[C@@H](C)O)cc1OC1CN(c2ccc(C)cn2)C1  AUC(0-t) (human; oral, 1.5 mg, single dose, healthy volunteers): 467 ng·h/mL
